Source: PubChem
LEDGF integ inh = blockers of LEDGF/p75-dependent integrase strand transfer – biochemical, TR-FRET, high throughput, primary screen | HIV-1 integrase (with human LEDGF/p75) | TR-FRET IN-LEDGF/p75 DNA integration, Eu/Cy5 | inhibition, % at 3.7 µM | 0.64% of 370,000 active;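 active means inhibition above the screen-wide mean plus 3 SD, cut at about 13% in these data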;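 further: signal is the Cy5 over europium emission ratio at 671 and 618 nm; 0% = plate median of compound wells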
ARFGAP1 inh = inhibitors of rat ARFGAP1 GAP activity, primary screen, biochemical, fluorescence polarization, GDP tracer | inhibition, % at 16.5 µM | ADP-ribosylation factor GTPase-activating protein 1 (Rattus norvegicus), Q62848 | 0.26% of 360,000 active | Arfgap1-stimulated ARF1 GTP hydrolysis, GDP FP detection;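 active means inhibition above a per-plate limit, mean inhibition of low control wells plus 3 SD, cut at about 25% in these data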;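 further: 0% = DMSO wells with enzyme and 100% = wells lacking Arfgap1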
Target sequence (Q62848 1-136 limits assumed): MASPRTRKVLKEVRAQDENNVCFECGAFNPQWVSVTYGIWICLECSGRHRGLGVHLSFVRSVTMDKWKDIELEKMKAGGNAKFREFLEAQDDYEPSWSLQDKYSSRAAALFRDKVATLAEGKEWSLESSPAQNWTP
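System: truncated rat Arfgap1 GAP domain / Benchmarks: high control wells lacking Arfgap1, low control full reaction with DMSO / Times: compound-enzyme preincubation 20 min, reaction 120 min, detection 60 min, 25 °C / Repeats: one replicate per compound / Also added: human ARF1(Δ1-17)-GTP substrate / Measured by: Tracer-displacement fluorescence polarization with EDTA stop, 620/688 nm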
MBD2 DNA inh = inhibitors of MBD2 binding to methylated DNA, primary screen, biochemical, TR-FRET, DNA-binding domain, human | Methyl-CpG-binding domain protein 2 (Homo sapiens), Q9UBB5 | MBD2 binding to methylated oligonucleotide | inhibition, % at 4.4 µM | 0.31% of 370,000 active | AID 686964, 2013; in the data active means inhibition above about 13%
TCR CD3 inh = inhibitors of human TCR-CD3 interaction, primary screen, biochemical, fluorescence, TAMRA-labeled TCR probe; inhibition, % at 9.4 µM; 0.37% of 360,000 active; in the data active means inhibition above about 19%;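 further: recombinant mutant TCR 2C K166C tagged with TAMRA read by polarization; 0% = receptor in buffer alone and 100% = receptor with positive control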
ASAP1 GAP inh = inhibitors of human ASAP1 ArfGAP activity, primary screen, biochemical, fluorescence polarization. Arf-GAP with SH3 domain, ANK repeat and PH domain-containing protein 1 (Homo sapiens), …. ASAP1-stimulated ARF1 GTP hydrolysis, GDP FP detection. inhibition, % at 16.5 µM. 0.19% of 360,000 active. AID 624377, 2012; in the data active means inhibition above about 25%;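 further: 0% = vehicle with enzyme and substrate and 100% = no enzyme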
Target sequence (Q9ULH1 325-724 limits assumed): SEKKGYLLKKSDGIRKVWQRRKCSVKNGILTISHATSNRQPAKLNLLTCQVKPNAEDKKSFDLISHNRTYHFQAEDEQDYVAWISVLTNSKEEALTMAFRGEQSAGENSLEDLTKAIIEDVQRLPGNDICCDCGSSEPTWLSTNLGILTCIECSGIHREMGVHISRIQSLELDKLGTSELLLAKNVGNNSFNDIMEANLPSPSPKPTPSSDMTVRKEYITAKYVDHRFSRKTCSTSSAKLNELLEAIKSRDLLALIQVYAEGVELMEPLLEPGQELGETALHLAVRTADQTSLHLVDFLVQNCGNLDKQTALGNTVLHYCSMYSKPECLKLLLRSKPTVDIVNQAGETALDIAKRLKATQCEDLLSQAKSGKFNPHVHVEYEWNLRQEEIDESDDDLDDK
UHRF1 binding = UHRF1 methylated DNA binding inhibitors, primary screen, counter-screen for MBD2 inhibitor project, biochemical, TR-FRET, human UHRF1, single concentration | inhibition, % at 4.4 µM | 0.75% of 370,000 active | E3 ubiquitin-protein ligase UHRF1 (Homo sapiens), Q96T88 | UHRF1 binding to methylated oligo; in the data active means inhibition above about 21%;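 further: UHRF1 SRA domain binding a hemimethylated CpG hairpin DNA probe; 0% = median of test compound wells and 100% = reference inhibitor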
IN multimer act = HIV-1 IN multimer formation enhancers, counter-screen for LEDGF/p75 integration inhibitor project, biochemical, TR-FRET; shares compounds with LEDGF integ inh; TR-FRET HIV-1 integrase multimerization; activation, % at 7.7 µM; 17% of 2,000 active; AID 1053131, 2014; in the data active means activation above about 8.9%
TR-FRET interf = TR-FRET optical interference artefacts, confirmation, artefact control for LEDGF/p75-dependent integration inhibitor project, biochemical, HIV-1 IN multimerization; TR-FRET optical interference counterscreen; 2,000 tested, under 10 active; inhibition, % at 7.7 µM; shares compounds with LEDGF integ inh;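 active means inhibition above the mean over all tested compounds plus 3 SD, which no compound reached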;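 further: 0% = integrase with antibodies and DMSO and 100% = antibodies without integrase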
LEDGF integ conf = inhibitors of HIV-1 IN-LEDGF/p75 DNA integration, confirmation, biochemical, TR-FRET. inhibition, % at 3.7 µM. 36% of 2,000 active. shares compounds with LEDGF integ inh. AID 1053136, 2014. TR-FRET LEDGF/p75-dependent HIV-1 integration; in the data active means inhibition above about 14%
Starred values were filed as active, the others as inactive. This is a sample that favours compounds with a hit; in the whole collection about 2% have one here.

How did O=C1CC(NS(=O)(=O)c2ccc3ccccc3c2)CN1c1ccccc1 (stereo not given) do in these assays?
LEDGF integ inh: 56*; ARFGAP1 inh: -17; MBD2 DNA inh: -4; TCR CD3 inh: 1; ASAP1 GAP inh: -17; UHRF1 binding: -1; IN multimer act: 4; TR-FRET interf: -21; LEDGF integ conf: 4

How did COc1ccccc1Cc1c(C2CCCCC2)nc2ccc(Br)cn12 do in these assays?
LEDGF integ inh: 0; ARFGAP1 inh: -10; MBD2 DNA inh: 3; TCR CD3 inh: 0; ASAP1 GAP inh: 12; UHRF1 binding: 19

How did COC(=O)[C@]12CCCCC=C1N(Cc1cccc3ccccc13)C(=O)[C@H](CC(=O)N1CCCCC1)C2 do in these assays?
LEDGF integ inh: 82*; ARFGAP1 inh: -4; MBD2 DNA inh: 2; TCR CD3 inh: 3; ASAP1 GAP inh: 10; UHRF1 binding: 13; IN multimer act: 0; TR-FRET interf: -1; LEDGF integ conf: 3

What do the screens show for `COC(=O)C1CN(Cc2ccc(OC)cc2)CCS(=O)(=O)N1Cc1cn(Cc2ccccc2)nn1` (stereo not given)?
LEDGF integ inh: -2; MBD2 DNA inh: -6; UHRF1 binding: 7

How did CCOc1ccc(-n2c(COc3ccccc3)nnc2SCC(=O)Nc2ccc(OCc3ccccc3)cc2)cc1 do in these assays?
LEDGF integ inh: 4; MBD2 DNA inh: 2; UHRF1 binding: 3

What do the screens show for `Cc1ccc(C=Nc2ccc(N(C)C)cc2)o1`?
LEDGF integ inh: 15*; ARFGAP1 inh: -77; MBD2 DNA inh: -11; TCR CD3 inh: 8; ASAP1 GAP inh: -70; UHRF1 binding: 1; IN multimer act: 1; TR-FRET interf: -2; LEDGF integ conf: 4

Results for CC(C)(C)OC(=O)[C@H](Cc1ccccc1)NCC(=O)OCc1ccc(C(=O)NCc2ccccc2)cc1 ?
LEDGF integ inh: 5; MBD2 DNA inh: 1; UHRF1 binding: -5

What do the screens show for `O=c1c2ccccc2nc2n1CCC2`?
LEDGF integ inh: 15*; ARFGAP1 inh: -8; MBD2 DNA inh: -4; TCR CD3 inh: -4; ASAP1 GAP inh: -4; UHRF1 binding: 0; IN multimer act: 0; TR-FRET interf: -1; LEDGF integ conf: 34*

What do the screens show for `O=c1c(C=NCCCO)c(-c2ccccc2)[nH]n1-c1nc2ccccc2s1`?
LEDGF integ inh: 21*; ARFGAP1 inh: 5; MBD2 DNA inh: -4; TCR CD3 inh: -1; ASAP1 GAP inh: -2; UHRF1 binding: -2; IN multimer act: -1; TR-FRET interf: 6; LEDGF integ conf: -2

What do the screens show for `CCC(Sc1nc2ccccc2[nH]1)C(=O)Nc1cc(C)on1` (stereo not given)?
LEDGF integ inh: 29*; ARFGAP1 inh: 1; MBD2 DNA inh: -1; TCR CD3 inh: 1; ASAP1 GAP inh: 5; UHRF1 binding: 2; IN multimer act: 0; TR-FRET interf: 0; LEDGF integ conf: 3

How did COc1cc(CCC(O)CC(=O)CCc2ccccc2)ccc1O (stereo not given) do in these assays?
LEDGF integ inh: 23*; ARFGAP1 inh: 8; MBD2 DNA inh: 1; TCR CD3 inh: 8; ASAP1 GAP inh: 0; UHRF1 binding: -3; IN multimer act: 1; TR-FRET interf: -3; LEDGF integ conf: -3

What do the screens show for `COc1ccc(/C=C/C(Cc2cccc(C(C)=O)c2)c2ccc(C)cc2)cc1` (stereo not given)?
LEDGF integ inh: -2; MBD2 DNA inh: -3; UHRF1 binding: 0

How did COCCCNc1nc(SCc2ccccc2)nc2sc3c(c12)CCC3 do in these assays?
LEDGF integ inh: 14*; ARFGAP1 inh: 3; MBD2 DNA inh: -4; TCR CD3 inh: 5; ASAP1 GAP inh: 2; UHRF1 binding: 0; IN multimer act: 2; TR-FRET interf: -10; LEDGF integ conf: -2

What do the screens show for `CC(C)(C)N=C1C([N+](=O)[O-])=CC=C2C1=NC1(CCCCC1)N2O`?
LEDGF integ inh: -3; ARFGAP1 inh: 8; MBD2 DNA inh: -14; TCR CD3 inh: 2; ASAP1 GAP inh: 0; UHRF1 binding: -9

What do the screens show for `CCN(C(=O)CSc1nnc(-c2cccs2)n1CC)C1CCS(=O)(=O)C1` (stereo not given)?
LEDGF integ inh: 1; ARFGAP1 inh: 5; MBD2 DNA inh: -3; TCR CD3 inh: 4; ASAP1 GAP inh: -7; UHRF1 binding: -1

Results for CCC(=O)c1cn(/C(=C\C(=O)OC(C)(C)C)CCC(OC)OC)cc1CC ?
LEDGF integ inh: -1; ARFGAP1 inh: -2; MBD2 DNA inh: 1; TCR CD3 inh: 6; ASAP1 GAP inh: -13; UHRF1 binding: -2

How did CCCn1c2ccccc2c2nnc(SCc3[nH]c(=O)[nH]c3C(=O)CCCCC(=O)OCC)nc21 do in these assays?
LEDGF integ inh: 30*; ARFGAP1 inh: 3; MBD2 DNA inh: -4; TCR CD3 inh: 3; ASAP1 GAP inh: -7; UHRF1 binding: -4; IN multimer act: 1; TR-FRET interf: -4; LEDGF integ conf: 19*

What do the screens show for `Cc1ccc(S(=O)(=O)N2C[C@]3(O)C[C@@H]4C(=O)N(c5ccccc5)C(=O)[C@@H]4C[C@]3(OC(=O)NCc3ccco3)C2)cc1`?
LEDGF integ inh: -1; ARFGAP1 inh: 0; MBD2 DNA inh: 1; TCR CD3 inh: 0; ASAP1 GAP inh: -14; UHRF1 binding: -1

How did Cc1ccc(S(=O)(=O)N/N=C/c2cc(Br)ccc2O)cc1 do in these assays?
LEDGF integ inh: -6; ARFGAP1 inh: 5; MBD2 DNA inh: -4; TCR CD3 inh: -1; ASAP1 GAP inh: 2; UHRF1 binding: -2
